In ChEMBL document CHEMBL1799926, “Applying the pro-drug approach to afford highly bioavailable antagonists of P2Y(14)” (Bioorg Med Chem Lett, 2011):

Experiments:
[1] = Clearance in mouse at 75 mg/kg, po bid; format: ADME, organism-based; design: dose 75 mg/kg, route oral; settings: in vivo
[2] = Binding affinity to chimpanzee P2Y14 receptor in presence of 2% human serum albumin; design: species or system Pan troglodytes
Albumin = Albumin (Homo sapiens, UniProt P02768); experiment: Binding affinity to 4.5 % human serum albumin
Chain of Albumin (P02768 whole entry): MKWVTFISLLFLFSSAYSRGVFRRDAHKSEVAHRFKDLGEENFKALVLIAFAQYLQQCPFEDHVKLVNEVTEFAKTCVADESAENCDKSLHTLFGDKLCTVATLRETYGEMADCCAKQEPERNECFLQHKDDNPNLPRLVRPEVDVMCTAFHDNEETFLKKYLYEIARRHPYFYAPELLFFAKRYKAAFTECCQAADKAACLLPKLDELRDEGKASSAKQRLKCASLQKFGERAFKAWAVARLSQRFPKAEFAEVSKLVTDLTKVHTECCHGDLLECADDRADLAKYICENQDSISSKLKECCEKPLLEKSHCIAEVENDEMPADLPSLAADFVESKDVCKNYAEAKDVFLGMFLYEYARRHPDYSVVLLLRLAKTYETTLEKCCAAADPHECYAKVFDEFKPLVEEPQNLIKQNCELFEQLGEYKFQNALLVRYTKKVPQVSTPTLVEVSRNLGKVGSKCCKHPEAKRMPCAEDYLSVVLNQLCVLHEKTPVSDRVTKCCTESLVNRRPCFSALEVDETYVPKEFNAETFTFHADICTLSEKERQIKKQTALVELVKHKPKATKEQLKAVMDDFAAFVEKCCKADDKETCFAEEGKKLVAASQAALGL

[3] = Half life in mouse at 75 mg/kg, po bid; format: ADME, organism-based; design: dose 75 mg/kg, route oral; settings: in vivo
[4] = Oral bioavailability in mouse at 75 mg/kg bid; format: ADME, organism-based; settings: in vivo
[5] = Binding affinity to chimpanzee P2Y14 receptor; design: species or system Pan troglodytes
[6] = Metabolic stability in whole blood after 1 hr
[7] = Oral bioavailability in mouse at 50 mg/kg; format: ADME, organism-based; settings: in vivo
Summary of the method: (§1)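 Mice dosed orally at 50 mg/kg in 0.25% methocel. Plasma levels of the parent zwitterion were measured for both the parent and the ester prodrugs, giving AUC, 24 h concentration and clearance. For prodrugs, bioavailability is expressed as virtual F, based on parent-drug exposure.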

[8] = Plasma concentration in mouse at 50 mg/kg, po after 24 hrs; format: ADME, organism-based; design: dose 50 mg/kg, route oral; summary of the method: as §1
Mus musculus = experiment: (§2) AUC in mouse at 50 mg/kg, po after 24 hrs; format: ADME, organism-based, Plasma; design: time < 24 hr, dose 50 mg/kg, route oral; settings: in vivo, 24 h; summary of the method: as §1
[9] = as §2; format: ADME, organism-based, Plasma; design: time < 24 hr, dose 50 mg/kg, route oral; settings: plasma; summary of the method: as §1

| Structure (SMILES) | Ki [2] [nM] | Ki [5] [nM] | Stability [6] | bioavailability [7] [%] | concentration at 24 h [8] [nM] | also measured |
| --- | --- | --- | --- | --- | --- | --- |
| O=C(O)c1cc(-c2ccc([C@@H](O)C(F)F)cc2)c2ccc(-c3ccc(C(F)(F)F)cc3)cc2c1 | 1290 | 4 | – | – | – | CL/F [1]: 1.6 mL/min/kg; Activity (Albumin): > 99%; half-life [3]: 3 h; bioavailability [4]: 67% |
| CC(=O)OCOC(=O)c1cc(-c2ccc(C3CCNCC3)cc2)c2ccc(-c3ccc(C(F)(F)F)cc3)cc2c1 | – | – | Unstable | – | – | – |
| CC(OCC(=O)C(C)C)OC(=O)c1cc(-c2ccc(C3CCNCC3)cc2)c2ccc(-c3ccc(C(F)(F)F)cc3)cc2c1 (stereo not drawn) | – | – | Unstable | – | – | – |
| CN(C)CCOC(=O)c1cc(-c2ccc(C3CCNCC3)cc2)c2ccc(-c3ccc(C(F)(F)F)cc3)cc2c1 | – | – | Unstable | – | – | – |
| CN(C)C(=O)COC(=O)c1cc(-c2ccc(C3CCNCC3)cc2)c2ccc(-c3ccc(C(F)(F)F)cc3)cc2c1 | – | – | Unstable | 67 | 2280 | AUC (Mus musculus): 54 µM·h |
| O=C(O)c1cc(-c2ccc(C3CCNCC3)cc2)c2ccc(-c3ccc(C(F)(F)F)cc3)cc2c1 [PPTN] | 35 | 1.9 | – | 5 | 680 | AUC at 24 h [9]: 23 µM·h |
